Consider three compounds from PMC9939723 (Redox Biology, 2023).

Where “and” joins values, the source holds several entries; their conditions need not be identical. Equal values may be shown once. Read-outs that look alike come from different tables or passages of the source.

In one data set the test system is TrxB expression in CRAB. The experiment in a line: TrxB expression by qPCR. It is filed as cell-based, Acinetobacter baumannii. Particulars: 2 h. In outline: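 Bacteria at initial OD600 0.4–0.5 exposed to compound and shaken 2 h at 37 °C. Total RNA extracted with a kit (lysis buffer, chloroform). TrxB mRNA measured by qPCR with 16S as internal control, 2^−ΔΔCt method, in triplicate.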
(Real-time PCR tracks product formation cycle by cycle.)

The test system of data set [1] is carbapenem-resistant Klebsiella pneumonia (BAA-1705). The experiment in a line: MIC by microbroth dilution against CRKP. The format is cell-based. To be noted: 24 h incubation. In outline: (§1)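 Broth microdilution per CLSI guidelines in 96-well plates. Incubated 37 °C for 24 h, then read on a microplate reader.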
Data set [2] has as its system vancomycin-intermediate Staphylococcus aureus (ATCC 700699). As to the kind of experiment: MIC by microbroth dilution against VISA. It is filed as cell-based. To be noted: 24 h incubation. In outline:
as §1
For orientation: In broth dilution the organism is exposed to a series of concentrations in liquid medium.

A further data set has as its target T1, purified rat liver TrxR (Rattus norvegicus, UniProt O89049).
T1 sequence (O89049 1-499): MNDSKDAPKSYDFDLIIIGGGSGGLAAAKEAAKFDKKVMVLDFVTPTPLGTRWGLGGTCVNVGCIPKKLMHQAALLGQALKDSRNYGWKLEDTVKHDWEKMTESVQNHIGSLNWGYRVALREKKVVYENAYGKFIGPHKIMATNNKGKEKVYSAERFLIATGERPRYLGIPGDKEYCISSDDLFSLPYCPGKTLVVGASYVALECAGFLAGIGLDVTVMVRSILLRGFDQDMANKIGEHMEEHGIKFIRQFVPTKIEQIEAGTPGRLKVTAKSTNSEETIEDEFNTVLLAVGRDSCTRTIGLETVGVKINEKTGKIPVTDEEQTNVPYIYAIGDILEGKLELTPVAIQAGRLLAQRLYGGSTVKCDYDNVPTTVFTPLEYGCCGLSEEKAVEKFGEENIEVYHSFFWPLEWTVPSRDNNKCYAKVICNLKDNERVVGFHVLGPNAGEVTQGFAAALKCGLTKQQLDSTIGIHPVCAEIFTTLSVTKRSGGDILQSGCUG
To be noted: read-out: IC50 purified TrxR activity; previous report ref 38; cited from earlier work.

The test system of data set [3] is carbapenem-resistant Acinetobacter baumannii (CRAB). The experiment in a line: MIC by microbroth dilution against CRAB. To be noted: 24 h incubation. The format is cell-based. In outline:
as §1

For a further data set, the system named is CRAB-induced peritonitis. As to the kind of experiment: Murine peritonitis infection model. It is filed as in vivo, BALB/c mice. In outline:
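Male (n = 8/group) and female (n = 12/group) BALB/c mice, 18–22 g, infected i.p. with 200 μL CRAB (1 × 10^9 cfu/mL). Single i.p. dose of 5 mg/kg given 1 h post-infection; PBS as control. Survival followed for 72 h. Experiment repeated three times.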

Data set [4] deals with carbapenem-resistant Escherichia coli (BAA-2140). The experiment in a line: MIC by microbroth dilution against CREco. It is filed as cell-based. Particulars: 24 h incubation. In outline:
as §1

The target in another data set is TrxR in CRAB (Acinetobacter baumannii, UniProt A0A0G4QN87). The experiment in a line: Cellular TrxR activity assay. It is filed as cell-based. To be noted: read-out: IC50 inhibition of TrxR activity in CRAB; 2 h treatment of bacteria. In outline:
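Cultures at OD600 0.4–0.6 exposed to 0, 0.5, 1, 2, 5, 10, 20 μM for 2 h. Pellets washed three times in PBS and normalised to OD600 0.7 ± 0.02. TrxR assayed with a kit: NADPH-driven DTNB reduction, 2-vinylpyridine added to block GSH, activity from the rate of TNB increase at 412 nm on a plate reader.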

The next data set relates to CRAB. As to the kind of experiment: Checkerboard microdilution assay, antibiotic with gold complexes. Particulars: for FIC index / MIC of antibiotic: CRAB; for MIC: Acinetobacter baumannii; for MIC of antibiotic: antibiotic alone. It is filed as cell-based, Acinetobacter baumannii. In outline:
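Checkerboard in 96-well plates. Inoculum diluted per the CLSI broth microdilution method. Gold complex 0–20 μM crossed with antibiotic 0–240 μM. Growth inhibition read as OD600 on a plate reader.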

Data set [5] has as its system carbapenem-resistant Pseudomonas aeruginosa (BAA-2108). As to the kind of experiment: MIC by microbroth dilution against CRPA. It is filed as cell-based. Particulars: 24 h incubation. In outline: as §1

Chain of TrxR in CRAB (A0A0G4QN87 1-315): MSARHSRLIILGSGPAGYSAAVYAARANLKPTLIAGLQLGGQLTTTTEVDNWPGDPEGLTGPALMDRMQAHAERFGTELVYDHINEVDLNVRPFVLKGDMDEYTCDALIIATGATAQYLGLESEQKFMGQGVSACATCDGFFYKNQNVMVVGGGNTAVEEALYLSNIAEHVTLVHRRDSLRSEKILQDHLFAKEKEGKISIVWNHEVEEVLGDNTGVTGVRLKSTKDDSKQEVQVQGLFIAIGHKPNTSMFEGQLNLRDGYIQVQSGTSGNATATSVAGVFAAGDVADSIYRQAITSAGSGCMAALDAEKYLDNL

For the compound `CC(=O)OC[C@H]1O[C@@H]([S-])[C@H](OC(C)=O)[C@@H](OC(C)=O)[C@@H]1OC(C)=O.CCP(CC)CC.[Au+]` [Auranofin], the “expression of TrxB (mRNA)” value in the data set on TrxB expression in CRAB is “no effect”. In addition, in data set [1], the “MIC CRKP” value was 40 μM and 27.12 μg/mL. Moreover, in data set [2], the “MIC VISA” value was 0.34 μg/mL and 0.5 μM. For the same compound, the figures for the IC50 on purified rat liver TrxR and on TrxR in CRAB were 0.0826 µM and 6.31 µM, respectively. Besides, the “MIC CRAB” value in data set [3] was 20 μM and 13.56 μg/mL. In the data set on CRAB-induced peritonitis (female BALB/c, n = 12, i.p. 5 mg/kg 1 h after infection), the “mice surviving to 34 h” value is recorded as “seven of the twelve mice”. The “mice surviving to 24 h” value with CRAB-induced peritonitis (male BALB/c, n = 8, single i.p. 5 mg/kg 1 h after infection) is reported as “four of the eight mice”. The “MIC CREco” value in data set [4] was 40 μM and 27.12 μg/mL. The FIC index in the data set with CRAB (gold complex in combination with cefotaxime) was 0.625; in the data set with CRAB (gold complex in combination with imipenem), 0.75. The “MIC CRPA” value in [5] is 40 μM and 27.12 μg/mL.

`CO/N=C(\C(=O)N[C@@H]1C(=O)N2C(C(=O)O)=C(COC(C)=O)CS[C@H]12)c1csc(N)n1` [Cefotaxime]: the MIC with CRAB (read-out: MIC of cefotaxime in the presence of H7) and with CRAB (read-out: MIC of cefotaxime in the presence of H8) was 30 µM throughout. For the same compound, in the data set on CRAB, the MIC of antibiotic amounted to 240 µM.

For the compound `C[C@@H](O)[C@H]1C(=O)N2C(C(=O)O)=C(SCCN=CN)C[C@H]12` [Imipenem], the MIC of antibiotic in the data set on CRAB was determined as 240 µM.
